Legend:
[1] = target: T1, High affinity nerve growth factor receptor (Homo sapiens, UniProt P04629); assay: Inhibition of human recombinant TrkA using ATP and 5FAM tagged TrkA peptide substrate incubated for 60 mins by microfluidics assay
Procedure, shortened: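 TrkA enzyme at 2 nM, preincubated 60 min with inhibitor in HEPES/MgCl2/DTT kinase buffer. Reaction started with ATP 190 µM and 5FAM-TrkA peptide 1.5 µM (running). Twelve-point half-log series, 0.2 mM–0.632 nM final. Stopped at 10–20% conversion of uninhibited control. Phospho-product separated by microfluidic read. Curves fit to one-phase exponential decay, IC50 from the half-life, duplicate, mean ± SD.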
Target sequence in this assay (P04629 whole entry): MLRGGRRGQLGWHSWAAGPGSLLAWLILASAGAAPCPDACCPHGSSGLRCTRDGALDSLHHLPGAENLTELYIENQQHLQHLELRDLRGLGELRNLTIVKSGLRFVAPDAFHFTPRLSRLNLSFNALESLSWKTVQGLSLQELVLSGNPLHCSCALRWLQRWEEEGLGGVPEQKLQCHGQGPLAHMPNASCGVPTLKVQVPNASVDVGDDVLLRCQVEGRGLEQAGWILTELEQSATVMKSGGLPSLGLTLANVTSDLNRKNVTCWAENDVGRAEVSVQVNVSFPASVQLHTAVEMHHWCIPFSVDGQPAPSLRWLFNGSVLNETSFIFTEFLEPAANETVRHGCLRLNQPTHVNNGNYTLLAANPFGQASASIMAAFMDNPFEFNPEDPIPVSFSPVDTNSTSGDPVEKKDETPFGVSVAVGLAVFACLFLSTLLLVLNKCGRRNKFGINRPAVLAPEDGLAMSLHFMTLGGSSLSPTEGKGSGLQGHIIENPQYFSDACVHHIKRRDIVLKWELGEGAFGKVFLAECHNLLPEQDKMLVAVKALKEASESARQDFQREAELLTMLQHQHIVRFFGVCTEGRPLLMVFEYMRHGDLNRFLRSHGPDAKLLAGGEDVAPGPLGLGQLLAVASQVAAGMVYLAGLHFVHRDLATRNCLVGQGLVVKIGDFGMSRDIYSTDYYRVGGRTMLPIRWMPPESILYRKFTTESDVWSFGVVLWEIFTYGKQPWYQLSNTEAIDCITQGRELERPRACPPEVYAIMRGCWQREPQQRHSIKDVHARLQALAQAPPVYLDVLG

[2] = target: T1, High affinity nerve growth factor receptor; assay: Inhibition of human recombinant TrkA at 20 uM using ATP and 5FAM tagged TrkA peptide substrate incubated for 60 mins by microfluidics assay
Procedure, shortened: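 TrkA enzyme at 2 nM, preincubated with inhibitor 60 min with shaking in HEPES kinase buffer (MgCl2, DTT, Brij-35, Tween 20), then ATP (190 µM running) and 5FAM-labelled TrkA peptide (1.5 µM) added. Run to 10–20% conversion in no-inhibitor wells. Product/substrate peaks separated by microfluidic mobility-shift read. Single point at 20 µM inhibitor, quadruplicate.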
Target sequence in this assay (P04629 33-796 limits assumed): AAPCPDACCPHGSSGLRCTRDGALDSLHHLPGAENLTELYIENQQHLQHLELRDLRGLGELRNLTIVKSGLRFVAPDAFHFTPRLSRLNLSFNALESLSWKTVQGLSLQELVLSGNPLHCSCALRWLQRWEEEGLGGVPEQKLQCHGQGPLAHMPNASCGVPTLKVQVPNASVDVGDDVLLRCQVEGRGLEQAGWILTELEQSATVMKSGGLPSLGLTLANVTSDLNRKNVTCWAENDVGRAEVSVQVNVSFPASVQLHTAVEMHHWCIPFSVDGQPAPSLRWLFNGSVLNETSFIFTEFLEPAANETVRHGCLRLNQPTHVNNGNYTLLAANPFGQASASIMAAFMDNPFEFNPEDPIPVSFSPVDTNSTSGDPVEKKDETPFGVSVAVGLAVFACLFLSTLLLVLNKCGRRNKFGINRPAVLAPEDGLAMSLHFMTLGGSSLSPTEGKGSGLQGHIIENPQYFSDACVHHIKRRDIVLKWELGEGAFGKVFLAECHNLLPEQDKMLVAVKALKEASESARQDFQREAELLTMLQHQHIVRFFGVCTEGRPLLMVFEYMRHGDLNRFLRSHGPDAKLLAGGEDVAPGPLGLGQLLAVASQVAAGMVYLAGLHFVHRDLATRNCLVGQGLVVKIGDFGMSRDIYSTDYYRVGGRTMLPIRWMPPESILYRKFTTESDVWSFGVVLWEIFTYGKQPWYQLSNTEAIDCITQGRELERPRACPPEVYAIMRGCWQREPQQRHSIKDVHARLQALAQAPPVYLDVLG

[3] = target: Vascular endothelial growth factor receptor 2 (Homo sapiens, UniProt P35968); assay: Inhibition of KDR (unknown origin) using ATP and 5FAM tagged TrkA peptide substrate incubated for 60 mins by microfluidics assay
Chain of Vascular endothelial growth factor receptor 2 (P35968 whole entry): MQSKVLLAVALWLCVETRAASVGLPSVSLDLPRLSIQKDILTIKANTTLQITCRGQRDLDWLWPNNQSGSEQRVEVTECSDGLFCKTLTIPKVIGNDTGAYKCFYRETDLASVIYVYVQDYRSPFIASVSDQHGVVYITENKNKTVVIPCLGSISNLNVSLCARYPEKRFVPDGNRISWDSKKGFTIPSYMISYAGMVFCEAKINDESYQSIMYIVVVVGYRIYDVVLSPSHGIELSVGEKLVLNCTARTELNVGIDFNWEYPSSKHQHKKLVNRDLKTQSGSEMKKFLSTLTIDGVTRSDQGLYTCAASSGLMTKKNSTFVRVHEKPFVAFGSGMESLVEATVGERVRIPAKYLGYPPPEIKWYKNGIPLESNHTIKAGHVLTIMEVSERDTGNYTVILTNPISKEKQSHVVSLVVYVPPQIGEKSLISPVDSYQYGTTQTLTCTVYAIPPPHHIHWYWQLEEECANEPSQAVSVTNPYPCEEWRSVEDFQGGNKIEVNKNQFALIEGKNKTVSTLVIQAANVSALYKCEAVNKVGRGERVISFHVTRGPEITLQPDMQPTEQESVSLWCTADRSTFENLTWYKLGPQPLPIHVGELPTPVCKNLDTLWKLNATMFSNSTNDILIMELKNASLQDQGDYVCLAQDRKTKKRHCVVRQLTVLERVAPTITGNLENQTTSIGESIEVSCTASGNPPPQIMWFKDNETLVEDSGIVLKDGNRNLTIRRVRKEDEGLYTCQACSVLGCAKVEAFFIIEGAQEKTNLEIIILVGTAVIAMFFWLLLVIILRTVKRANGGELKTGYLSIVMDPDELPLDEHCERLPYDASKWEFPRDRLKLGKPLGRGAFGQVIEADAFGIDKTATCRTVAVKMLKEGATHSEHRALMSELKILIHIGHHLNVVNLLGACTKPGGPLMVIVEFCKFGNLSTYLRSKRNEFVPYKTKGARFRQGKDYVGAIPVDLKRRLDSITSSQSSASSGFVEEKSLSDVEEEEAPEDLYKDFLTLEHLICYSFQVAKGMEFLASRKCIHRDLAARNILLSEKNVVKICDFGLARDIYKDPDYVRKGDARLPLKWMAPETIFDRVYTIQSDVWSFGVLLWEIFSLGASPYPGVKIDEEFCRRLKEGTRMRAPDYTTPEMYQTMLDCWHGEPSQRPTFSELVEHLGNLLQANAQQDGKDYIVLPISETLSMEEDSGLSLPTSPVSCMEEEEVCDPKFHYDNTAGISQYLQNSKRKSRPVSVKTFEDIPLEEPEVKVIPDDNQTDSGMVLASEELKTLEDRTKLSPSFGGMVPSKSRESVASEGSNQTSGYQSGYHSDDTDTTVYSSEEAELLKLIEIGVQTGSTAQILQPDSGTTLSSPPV

Ephrin type-B receptor 2 = target: T2, Ephrin type-B receptor 2 (Homo sapiens, UniProt P29323); assay: Inhibition of EphB2 (unknown origin) using ATP and 5FAM tagged TrkA peptide substrate incubated for 60 mins by microfluidics assay
T2 sequence (P29323 whole entry): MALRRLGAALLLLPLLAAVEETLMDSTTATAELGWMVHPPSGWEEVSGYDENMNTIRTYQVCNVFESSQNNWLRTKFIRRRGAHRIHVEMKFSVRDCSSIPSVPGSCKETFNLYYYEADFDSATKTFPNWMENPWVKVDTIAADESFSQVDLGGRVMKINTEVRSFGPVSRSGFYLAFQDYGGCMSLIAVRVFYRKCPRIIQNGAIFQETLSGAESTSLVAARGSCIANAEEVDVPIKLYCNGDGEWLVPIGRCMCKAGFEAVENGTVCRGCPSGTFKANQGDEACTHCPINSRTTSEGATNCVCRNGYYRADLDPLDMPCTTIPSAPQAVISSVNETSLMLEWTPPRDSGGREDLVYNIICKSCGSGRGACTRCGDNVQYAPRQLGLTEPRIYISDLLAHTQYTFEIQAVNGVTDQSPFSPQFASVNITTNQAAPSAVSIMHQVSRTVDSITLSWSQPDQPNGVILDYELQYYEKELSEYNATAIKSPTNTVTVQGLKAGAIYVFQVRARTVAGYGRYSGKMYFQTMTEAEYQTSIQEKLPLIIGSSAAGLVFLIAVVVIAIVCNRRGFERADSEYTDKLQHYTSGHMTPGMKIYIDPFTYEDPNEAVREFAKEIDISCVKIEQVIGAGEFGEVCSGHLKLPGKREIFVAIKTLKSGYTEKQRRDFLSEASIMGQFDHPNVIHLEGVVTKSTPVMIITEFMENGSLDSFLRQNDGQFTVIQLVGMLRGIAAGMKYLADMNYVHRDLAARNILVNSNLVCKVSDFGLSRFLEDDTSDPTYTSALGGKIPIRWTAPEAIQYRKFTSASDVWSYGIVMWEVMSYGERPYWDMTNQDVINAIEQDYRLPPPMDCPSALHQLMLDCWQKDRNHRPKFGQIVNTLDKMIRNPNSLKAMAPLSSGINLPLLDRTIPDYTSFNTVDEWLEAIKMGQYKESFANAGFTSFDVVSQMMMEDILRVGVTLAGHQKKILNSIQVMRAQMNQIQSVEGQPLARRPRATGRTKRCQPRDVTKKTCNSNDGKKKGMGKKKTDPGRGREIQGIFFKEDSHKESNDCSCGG

IC50 [1]	inhibition [2]	IC50 [3]	IC50 (Ephrin type-B receptor 2)	SMILES
530 nM	92%	–	–	Cn1cc(-c2cncc(Oc3cccc(NC(=O)Nc4cccc(C(F)(F)F)c4)c3)n2)cn1
–	48.8%	–	–	Cn1cc(-c2cncc(Oc3cccc(NC(=O)Nc4cc(C(C)(C)C)no4)c3)n2)cn1
22 nM	100%	> 2000 nM	> 2000 nM	CC(C)(C)c1cc(NC(=O)Nc2cccc(Oc3cncc(-c4ccc(F)cc4)n3)c2)no1
–	56.9%	–	–	CC(C)c1ccc(NC(=O)Nc2cccc(Oc3cncc(-c4ccc(F)cc4)n3)c2)cc1
1100 nM	96.2%	–	–	O=C(Nc1cccc(Oc2cncc(-c3ccsc3)n2)c1)Nc1cccc(C(F)(F)F)c1
–	69.3%	–	–	O=C(Nc1cccc(Oc2cncc(-c3cncnc3)n2)c1)Nc1cccc(C(F)(F)F)c1
–	28.2%	–	–	CC(C)c1ccc(NC(=O)Nc2cccc(Oc3cncc(-c4cncnc4)n3)c2)cc1
–	26.9%	–	–	Cn1nc(C(C)(C)C)cc1NC(=O)Nc1cccc(Oc2cncc(-c3ccc(F)cc3)n2)c1
–	37.2%	–	–	COc1ccc(-c2cncc(Oc3cccc(NC(=O)Nc4cc(C(C)(C)C)no4)c3)n2)cc1
> 100000 nM	–	–	–	CC(C)(C)c1cccc(NC(=O)Nc2cccc(Oc3cncc(Cl)n3)c2)c1
1700 nM	90.8%	–	–	CS(=O)(=O)c1ccc(-c2cncc(Oc3cccc(NC(=O)Nc4cccc(C(F)(F)F)c4)c3)n2)cc1
–	46%	–	–	Cn1cc(-c2cncc(-c3ccc(N)cc3)n2)cn1
24 nM	101%	–	–	Cn1cc(-c2cncc(Oc3cccc(NC(=O)Nc4cc(C(C)(C)C)on4)c3)n2)cn1
–	77%	–	–	Nc1ccc(-c2cncc(-c3cncnc3)n2)cc1
> 100000 nM	–	–	–	CC(C)(C)c1cc(NC(=O)Nc2cccc(Oc3cncc(Cl)n3)c2)no1
–	79.4%	–	–	CC(C)(C)c1cc(NC(=O)Nc2cccc(Oc3cncc(-c4cncnc4)n3)c2)on1
490 nM	94%	–	–	Cn1nc(C(C)(C)C)cc1NC(=O)Nc1cccc(Oc2cncc(-c3ccc(S(C)(=O)=O)cc3)n2)c1
–	86.9%	–	–	Cn1cc(-c2cncc(Oc3cccc(NC(=O)Nc4ccc(C(C)(C)C)cc4)c3)n2)cn1
870 nM	99.2%	–	–	CC(C)c1ccc(NC(=O)Nc2cccc(Oc3cncc(-c4ccsc4)n3)c2)cc1
–	56.3%	–	–	CC(C)c1ccc(NC(=O)Nc2cccc(Oc3cncc(-c4cnn(C)c4)n3)c2)cc1
92 nM	96.5%	–	> 2000 nM	CC(C)(C)c1cc(NC(=O)Nc2cccc(Oc3cncc(-c4ccc(S(C)(=O)=O)cc4)n3)c2)no1

IC50 [1]	inhibition [2]	IC50 [3]	IC50 (Ephrin type-B receptor 2)	SMILES
–	27.7%	–	–	CC(C)(C)c1ccc(NC(=O)Nc2cccc(Oc3cncc(-c4ccsc4)n3)c2)cc1
–	61.1%	–	–	Cn1cc(-c2cncc(Oc3cccc(NC(=O)Nc4cc(C(C)(C)C)nn4C)c3)n2)cn1
–	27.1%	–	–	O=C(Nc1cccc(Oc2cncc(-c3ccc(F)cc3)n2)c1)Nc1cccc(C(F)(F)F)c1
–	17%	–	–	Nc1ccc(-c2cncc(-c3ccsc3)n2)cc1
–	69%	–	–	CC(C)(C)c1cc(NC(=O)Nc2cccc(Oc3cncc(-c4ccsc4)n3)c2)on1
380 nM	98%	–	–	COc1ccc(-c2cncc(Oc3cccc(NC(=O)Nc4ccc(C(C)C)cc4)c3)n2)cc1
12 nM	99.7%	–	–	Cn1cc(-c2cncc(-c3ccc(NC(=O)Nc4cc(C(C)(C)C)nn4C)cc3)n2)cn1
3500 nM	–	–	–	O=C(Nc1cccc(Oc2cncc(Cl)n2)c1)Nc1cccc(C(F)(F)F)c1
–	46.7%	–	–	CC(C)(C)c1ccc(NC(=O)Nc2cccc(Oc3cncc(-c4ccc(S(C)(=O)=O)cc4)n3)c2)cc1
–	49.6%	–	–	CC(C)(C)c1ccc(NC(=O)Nc2cccc(Oc3cncc(-c4cncnc4)n3)c2)cc1
420 nM	96.9%	–	–	CC(C)c1ccc(NC(=O)Nc2cccc(Oc3cncc(-c4ccc(S(C)(=O)=O)cc4)n3)c2)cc1
1600 nM	95.5%	–	–	COc1ccc(-c2cncc(Oc3cccc(NC(=O)Nc4cccc(C(F)(F)F)c4)c3)n2)cc1
–	32.2%	–	–	CC(C)(C)c1ccc(NC(=O)Nc2cccc(Oc3cncc(-c4ccc(F)cc4)n3)c2)cc1
–	47%	–	–	Nc1ccc(-c2cncc(Cl)n2)cc1
–	47.2%	–	–	CC(C)(C)c1cc(NC(=O)Nc2cccc(Oc3cncc(-c4ccc(F)cc4)n3)c2)on1
47 nM	98.6%	> 2000 nM	> 2000 nM	COc1ccc(-c2cncc(Oc3cccc(NC(=O)Nc4cc(C(C)(C)C)on4)c3)n2)cc1
–	26.8%	–	–	Cn1nc(C(C)(C)C)cc1NC(=O)Nc1cccc(Oc2cncc(-c3ccsc3)n2)c1
–	15.5%	–	–	COc1ccc(-c2cncc(Oc3cccc(NC(=O)Nc4cc(C(C)(C)C)nn4C)c3)n2)cc1
39 nM	100%	> 2000 nM	> 2000 nM	CC(C)(C)c1cc(NC(=O)Nc2cccc(Oc3cncc(-c4ccsc4)n3)c2)no1
–	33.8%	–	–	COc1ccc(-c2cncc(Oc3cccc(NC(=O)Nc4ccc(C(C)(C)C)cc4)c3)n2)cc1

From ChEMBL document CHEMBL3596123, “Identification of pyrazine-based TrkA inhibitors: design, synthesis, evaluation, and computational modeling studies” (Medchemcomm, 2014)
